What is called Kd is the free concentration of one partner at which half of the binding sites on the other are occupied at equilibrium, for simple one-to-one binding. As a reminder, the pKa is the pH at which an ionisable group is half protonated.

Results on ten molecules are retold here after paper PMC2920133 (Biochemistry, 2010).

SMILES strings stand for the structures. Residue numbers refer to the chain shown, from its start. Like-named read-outs stand apart in the source and are kept apart here.

Series [1] has as its target ArsD109 V17W single-tryptophan derivative (Escherichia coli, UniProt P46003, V17W/W35Y/W97Y). Format: binding. To be noted: for fluorescence quenching: high concentrations: 5 mM As(III) or 0.1 mM Sb(III) (Figure 2B).
Series [2] concerns the target ArsD109 T15W single-tryptophan derivative (Escherichia coli, UniProt P46003, T15W/W35Y/W97Y). The series can be described thus: Intrinsic tryptophan fluorescence quenching, metalloid binding to T15W. To be noted: for fluorescence quenching: high concentrations: 5 mM As(III) or 0.1 mM Sb(III) (Figure 2B).
The target of a further series is T1, ArsD109 C13G/T15W (Escherichia coli, UniProt P46003, C13G/T15W/W35Y/W97Y).
T1 sequence (P46003 1-109 C13G/T15W/W35Y/W97Y): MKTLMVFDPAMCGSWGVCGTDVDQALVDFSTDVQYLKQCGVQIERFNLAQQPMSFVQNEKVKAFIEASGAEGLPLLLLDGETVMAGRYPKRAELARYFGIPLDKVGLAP
Kind of series: Intrinsic tryptophan fluorescence quenching, As. Format: binding. In short, it runs like this: (§1)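 N-terminal His6 ArsD109 (W35/97Y, T15W, plus single Cys→Gly) expressed in BL21(DE3) with 0.3 mM IPTG for 3 h. Used at 1 μM in 50 mM MOPS-KOH pH 7.5 with 0.25 mM EDTA, room temperature. Sodium arsenite titrated. Quenching rate k_obs (ex 295 nm, em 345 nm) fitted per arsenite concentration; k_obs = k_off + k_on[As(III)], and Kd = k_off/k_on.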

For a further series, the target named is T2, ArsD109 C12G/T15W (Escherichia coli, UniProt P46003, C12G/T15W/W35Y/W97Y).
T2 sequence (P46003 1-109 C12G/T15W/W35Y/W97Y): T1 sequence (P46003 1-109 C13G/T15W/W35Y/W97Y) with C12G, G13C
Kind of series: Intrinsic tryptophan fluorescence quenching, As. Format: binding. In short, it runs like this:
as §1

The subject of series [3] is single-tryptophan derivatives of ArsD109. Format: binding, Escherichia coli. The following applies: 1 μM protein mixed with equimolar As(III), absence of added thiols. An outline of the steps:
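Single-tryptophan ArsD109 (N-terminal His6, W35/97Y background carrying T15W or V17W), expressed in E. coli BL21(DE3). Protein at 1 μM in 50 mM MOPS-KOH pH 7.5 with 0.25 mM EDTA, room temperature, no thiol added. Sodium arsenite added from concentrated stock. Trp fluorescence (ex 295 nm, em 345 nm) followed over time and corrected for dilution.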

In the next series the target is T3, ArsD109 C18G/T15W (Escherichia coli, UniProt P46003, C18G/T15W/W35Y/W97Y).
T3 sequence (P46003 1-109 T15W/C18G/W35Y/W97Y): T1 sequence (P46003 1-109 C13G/T15W/W35Y/W97Y) with G13C, C18G
The series can be described thus: Intrinsic tryptophan fluorescence quenching, As. Format: binding. In short, it runs like this:
as §1

Another series deals with ArsA ATPase (Escherichia coli, UniProt P08690). The series can be described thus: Coupled ATPase assay, metalloid-stimulated ArsA activity. The class given is biochemical. To be noted: DMSA titration.
For series [4] the following is noted: thiolate of GS^−1; cited from earlier work.
For a further series, the target named is ArsD109-ArsA (Escherichia coli, UniProt P08690+P46003, DEL110-120). The series can be described thus: Metalloid transfer assay on amylose column. Format: biochemical. The following applies: 5 mM nucleotide.
Setting [5] is: quenching of T15W fluorescence, retains Cys12 and Cys18.
Setting [6] is: quenching of T15W fluorescence, retains Cys13 and Cys18.
The mark [7] stands for this setting: quenching of T15W fluorescence, retains Cys12 and Cys13.
[8] abbreviates: additive 5 mM, 50 μM sodium arsenite, pH 7.5.

Consider `O=[As][O-].[Na+]` [As(III), sodium arsenite], for which the “rate of fluorescence quenching at pH 9 relative to pH 7” value in series [1] (50 μM sodium arsenite, 1 μM V17W, absence of GSH) is ~ 10 fold. For the same molecule, the “fluorescence change in the absence of GSH” value in [1] (50 μM sodium arsenite, pH 7.5) is recorded as “decreased very slowly”. The fluorescence quenching result in [1] and in series [2] was “approximately 50%” each time. Further, the Kd is 2000 ± 1000 nM in [1] (read-out: Kd (binding affinity), calculated from koff/kon); 1500 ± 500 nM in [2] (calculated from koff/kon); 68 ± 6 µM at ArsD109 C13G/T15W (calculated from koff/kon); 48 ± 3 µM at ArsD109 C12G/T15W (calculated from koff/kon); 28 ± 3 µM on ArsD109 C18G/T15W (calculated from koff/kon). In addition, the koff entry in [2] (As(III) concentration dependence of fluorescence quenching, no added thiols) was “(3 ± 1) × 10^−4 s^−1”; at ArsD109 C13G/T15W (setting [5]), “(2.7 ±0.1) × 10^−3 s^−1”; at ArsD109 C12G/T15W (setting [6]), “(2.4 ± 0.1) × 10^−3 s^−1”; on ArsD109 C18G/T15W (setting [7]), “(1.4 ± 0.1) × 10^−3 s^−1”. Moreover, the kon entry was “(4 ±0.2) × 10^−5 s^−1 μM^−1” at ArsD109 C13G/T15W (setting [5]), “(5 ± 0.1) × 10^−5 s^−1 μM^−1” at ArsD109 C12G/T15W (setting [6]) and “(5 ± 0.1) × 10^−5 s^−1 μM^−1” at ArsD109 C18G/T15W (setting [7]). The “time to attain a steady-state level of fluorescence” value in series [3] is recorded as “more than 2 h”.

With `O=C(O)[C@@H](S)[C@@H](S)C(=O)O` [DMSA, dimercaptosuccinic acid], at ArsA ATPase (0.3 μM ArsA alone), the “effect on basal activity of ArsA” value is on record as “did not affect”. For the same molecule, on ArsA ATPase (0.3 μM ArsA, 0.5 mM sodium arsenite), the “effect on As(III)-stimulated rate of ArsA activity” value is on record as “inhibited”.

With `N[C@@H](CCC(=O)N[C@@H](CS)C(=O)NCC(=O)O)C(=O)O` [GSH, reduced glutathione], in series [1] (5 mM GSH, 50 μM sodium arsenite, 1 μM V17W, pH 7.5), the “acceleration of rate of As(III) fluorescence quenching” value came out at 10 fold. The “rate of As(III) fluorescence quenching with additive” value in series [1] (5 mM GSH, 50 μM sodium arsenite, pH ≥8) is “too fast to measure accurately”. In addition, the “effect of additive on rate of fluorescence quenching by As(III)” value (“effect of additive” below) is “had little effect” in [1] (additive 0.2 mM, 50 μM sodium arsenite, pH 7.5) and “increased the rate substantially” in series [1] (setting [8]). Moreover, the pKa in [4] was 8.7.

As to `N[C@@H](CS)C(=O)O` [L-cysteine], in series [1] (setting [8]), the “effect of additive” value is “increased the rate of quenching”.

As for `Nc1ncnc2c1ncn2[C@@H]1O[C@H](COP(=O)([O-])OP(=O)([O-])O)[C@@H](O)[C@H]1O.[Mg+2]` [MgADP], the “transfer of As(III) from MBP-ArsD109 to ArsA” value (from here on “transfer of As(III)”) at ArsD109-ArsA (room temperature) is “As(III) eluted with MBP-ArsD109 and not with ArsA”.

As for `Nc1ncnc2c1ncn2[C@@H]1O[C@H](CO[P@](=O)(O)O[P@](=O)(O)O[P@@](=O)(O)S)[C@@H](O)[C@H]1O` [MgATP-γ-S], the “transfer of As(III)” value on ArsD109-ArsA (room temperature) was “did not promote transfer”.

With `Nc1ncnc2c1ncn2[C@@H]1O[C@H](COP(=O)(O)OP(=O)([O-])OP(=O)([O-])O)[C@@H](O)[C@H]1O.[Mg+2]` [MgATP], the entries for the “transfer of As(III)” value on ArsD109-ArsA (4 °C) and on ArsD109-ArsA (room temperature) were “almost no As(III) eluted with ArsA” and “nearly all of the As(III) eluted in the ArsA-containing fractions”, respectively.

Turning to `O.O.O.O=C([O-])[C@H]([O-])[C@@H]([O-])C(=O)[O-].O=C([O-])[C@H]([O-])[C@@H]([O-])C(=O)[O-].[K+].[K+].[Sb+3].[Sb+3]` [Sb(III), potassium antimonyl tartrate], the “fluorescence quenching in the absence of added monothiols” value in series [1] (2.5 μM, pH 7.5) is listed as “rapidly quenched fluorescence”. Besides, the fluorescence quenching result in series [1] and in series [2] was “approximately 50%” each time.

Regarding `O=C(O)CCP(CCC(=O)O)CCC(=O)O` [TCEP, tris(2-carboxyethyl)phosphine], in series [1] (setting [8]), the “effect of additive” value is on record as “did not increase the rate of quenching”.

Regarding `OCCS` [β-mercaptoethanol], the “effect of additive” value in [1] (setting [8]) was “increased the rate of quenching”.
